pIC50, pKd: −log10 of the molar value. Active and inactive are the calls of the source. The calls are words filed in the database; no cut-off is given here.
How the values were obtained:
Escherichia coli = assay: Antibacterial activity against Escherichia coli ATCC 25922 assessed as reduction in bacterial growth incubated for 18 to 20 hrs by broth microdilution assay; assay type: functional
Staphylococcus aureus = assay: Antibacterial activity against Staphylococcus aureus ATCC 25923 assessed as reduction in bacterial growth incubated for 18 to 20 hrs by broth microdilution assay; assay type: functional
Serine--tRNA ligase [1] = biological target: T1, Serine--tRNA ligase (Escherichia coli (strain K12), UniProt P0A8L1); assay: Inhibition of C-terminal His10-tagged Escherichia coli B ER2560 SerRS expressed in Lemo21(DE3) using Ap4A as substrate in presence of serine by leuconostoc mesenteroides hexokinase/glucose 6-Phosphate dehydrogenase coupled UV-visible spectrophotometry
T1 sequence (P0A8L1 whole entry): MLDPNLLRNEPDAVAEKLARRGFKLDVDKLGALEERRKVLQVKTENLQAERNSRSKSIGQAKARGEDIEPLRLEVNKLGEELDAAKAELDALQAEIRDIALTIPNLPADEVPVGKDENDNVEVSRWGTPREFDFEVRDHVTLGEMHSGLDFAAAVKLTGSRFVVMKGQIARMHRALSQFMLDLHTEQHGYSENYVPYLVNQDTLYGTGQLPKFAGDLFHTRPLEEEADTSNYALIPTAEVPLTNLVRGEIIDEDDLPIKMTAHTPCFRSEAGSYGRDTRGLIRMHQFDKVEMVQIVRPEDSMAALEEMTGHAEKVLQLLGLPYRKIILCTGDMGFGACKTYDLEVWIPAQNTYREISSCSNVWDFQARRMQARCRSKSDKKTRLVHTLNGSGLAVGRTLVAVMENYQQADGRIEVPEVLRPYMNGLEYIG
Procedure, shortened: (§1)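 Continuous coupled spectrophotometric assay of the adenylate formation step with thrombin-cleaved, gel-filtered SerRS. Buffer is 50 mM HEPES pH 7.6 with 10 mM MgCl2, 50 mM KCl, 1 mM DTT and 10% DMSO. It also holds 10 mM glucose, 0.5 mM NADP+, yeast hexokinase and L. mesenteroides G6PDH. IC50 by non-linear regression.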

Serine--tRNA ligase [2] = biological target: Serine--tRNA ligase (Staphylococcus aureus (strain NCTC 8325 / PS 47), UniProt P95689); assay: Inhibition of C-terminal His10-tagged Staphylococcus aureus seg50 SerRS expressed in Lemo21(DE3) using Ap4A as substrate in presence of serine by leuconostoc mesenteroides hexokinase/glucose 6-Phosphate dehydrogenase coupled UV-visible spectrophotometry; procedure, shortened: as §1
Serine--tRNA ligase (Staphylococcus aureus (strain NCTC 8325 / PS 47), UniProt P95689), sequence (P95689 whole entry): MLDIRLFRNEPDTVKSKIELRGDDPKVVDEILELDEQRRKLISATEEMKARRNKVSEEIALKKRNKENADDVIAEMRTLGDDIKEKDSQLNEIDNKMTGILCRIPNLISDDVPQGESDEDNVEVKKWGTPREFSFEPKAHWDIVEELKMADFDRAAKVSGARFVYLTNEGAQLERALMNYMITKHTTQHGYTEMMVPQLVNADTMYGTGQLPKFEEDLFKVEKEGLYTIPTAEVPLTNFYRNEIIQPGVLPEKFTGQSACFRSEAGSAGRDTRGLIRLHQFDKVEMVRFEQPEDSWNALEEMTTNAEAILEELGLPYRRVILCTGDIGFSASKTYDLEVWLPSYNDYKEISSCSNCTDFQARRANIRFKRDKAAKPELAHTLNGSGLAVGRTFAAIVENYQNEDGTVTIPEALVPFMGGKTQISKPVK

[3] = Solubility of the compound in HEPES buffer in presence of human N-terminal polyHis-tagged SerRS expressed in Escherichia coli BL21 (DE3) at 1000 uM; assay type: physicochemical
Serine--tRNA ligase [4] = biological target: T1, Serine--tRNA ligase; assay: Binding affinity to C-terminal His10-tagged Escherichia coli B ER2560 SerRS expressed in Lemo21(DE3) SerRS assessed as dissociation constant by isothermal titration calorimetry
[5] = biological target: Serine--tRNA ligase (Escherichia coli (strain K12)) (UniProt P0A8L1); assay: Binding affinity to C-terminal His10-tagged Escherichia coli B ER2560 SerRS expressed in Lemo21(DE3) SerRS assessed as binding stoichiometry at 2:1 ratio of compound to protein by isothermal titration calorimetry
Serine--tRNA ligase (Escherichia coli (strain K12)), sequence (P0A8L1 whole entry, looked up): as the sequence (P0A8L1 whole entry) above
Procedure, shortened: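 E. coli SerRS was purified by gel filtration and dialysed overnight at 4 °C into 20 mM Tris-HCl pH 7.5, 200 mM NaCl. Ligands were made up in the same buffer and all solutions degassed. ITC ran at 25 °C: 7 µM protein in the cell was titrated with 140 µM ligand by 2 µl then 26 × 10 µl injections (20 s each, 120 s apart). Stoichiometry N came from iterative isotherm fitting; runs were in triplicate.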

Serine--tRNA ligase [6] = biological target: T1, Serine--tRNA ligase; assay: Binding affinity to C-terminal His10-tagged Escherichia coli B ER2560 SerRS expressed in Lemo21(DE3) SerRS assessed as affinity constant for first binding site by isothermal titration calorimetry
Serine--tRNA ligase [7] = biological target: T1, Serine--tRNA ligase; assay: Binding affinity to C-terminal His10-tagged Escherichia coli B ER2560 SerRS expressed in Lemo21(DE3) SerRS assessed as affinity constant for second binding site by isothermal titration calorimetry
[8] = Selectivity index, ratio of IC50 for human N-terminal polyHis-tagged SerRS expressed in Escherichia coli BL21 (DE3) to IC50 for C-terminal His10-tagged Staphylococcus aureus seg50 SerRS expressed in Lemo21(DE3)
[9] = Selectivity index, ratio of IC50 for human N-terminal polyHis-tagged SerRS expressed in Escherichia coli BL21 (DE3) to IC50 for C-terminal His10-tagged Escherichia coli B ER2560 SerRS expressed in Lemo21(DE3)

Structure (SMILES) | MIC (Escherichia coli) [µg/mL] | MIC (Staphylococcus aureus) [µg/mL] | also measured
C/C=C/c1nc(N)c2ncn([C@@H]3O[C@H](COS(=O)(=O)NC(=O)[C@@H](N)CO)[C@@H](O)[C@H]3O)c2n1 | > 256 | > 256 | –
CC1(C)O[C@@H]2[C@H](O1)[C@@H](CO)O[C@H]2n1cnc2c(N)nc(I)nc21 | – | – | pIC50 (Serine--tRNA ligase [1]): 3.55; pIC50 (Serine--tRNA ligase [2]): 3.64
Nc1nc(Cl)nc2c1ncn2[C@@H]1O[C@H](COS(=O)(=O)NC(=O)[C@@H](N)CO)[C@@H](O)[C@H]1O | > 256 | > 256 | –
Nc1nc(-c2ccco2)nc2c1ncn2[C@@H]1O[C@H](COS(=O)(=O)NC(=O)[C@@H](N)CO)[C@@H](O)[C@H]1O | > 256 | > 256 | –
Nc1nc(I)nc2c1ncn2[C@@H]1O[C@H](COS(=O)(=O)NC(=O)[C@@H](N)CO)[C@@H](O)[C@H]1O | > 256 | > 256 | –
Nc1nc(-c2ccsc2)nc2c1ncn2[C@@H]1O[C@H](COS(=O)(=O)NC(=O)[C@@H](N)CO)[C@@H](O)[C@H]1O | > 256 | > 256 | solubility [3]: Insoluble
Nc1nc(-c2cccnc2)nc2c1ncn2[C@@H]1O[C@H](COS(=O)(=O)NC(=O)[C@@H](N)CO)[C@@H](O)[C@H]1O | > 256 | > 256 | pKd (Serine--tRNA ligase [4]): 5.72 to 6.54; Activity [5]: Active; pKd (Serine--tRNA ligase [6]): 6.54; solubility [3]: Insoluble; pKd (Serine--tRNA ligase [7]): 5.72
Nc1ncnc2c1ncn2[C@@H]1O[C@H](COS(=O)(=O)NC(=O)[C@@H](N)CO)[C@@H](O)[C@H]1O | > 256 | > 256 | pKd (Serine--tRNA ligase [4]): 8.90; Activity [5]: Active; Ratio IC50 [8]: 10; Ratio IC50 [9]: 10
Nc1nc(-c2ccccc2)nc2c1ncn2[C@@H]1O[C@H](COS(=O)(=O)NC(=O)[C@@H](N)CO)[C@@H](O)[C@H]1O | > 256 | > 256 | –
